Assay outcomes as filed in PubChem.
CHT allo act = CHT positive allosteric modulators, primary screen, cell-based, membrane potential dye, choline EC20; High affinity choline transporter 1 (Homo sapiens), Q9GZV3; CHT-expressing cells; hits give high values; LV-AA mutant CHT in HEK293 cells; 310,000 compounds, 0.49% hits; B-score at 10 µM;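 active = initial fluorescence not abnormally high and integrated response B-score, plate-corrected, over 3 SD above library mean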
Target sequence (Q9GZV3 whole entry, looked up): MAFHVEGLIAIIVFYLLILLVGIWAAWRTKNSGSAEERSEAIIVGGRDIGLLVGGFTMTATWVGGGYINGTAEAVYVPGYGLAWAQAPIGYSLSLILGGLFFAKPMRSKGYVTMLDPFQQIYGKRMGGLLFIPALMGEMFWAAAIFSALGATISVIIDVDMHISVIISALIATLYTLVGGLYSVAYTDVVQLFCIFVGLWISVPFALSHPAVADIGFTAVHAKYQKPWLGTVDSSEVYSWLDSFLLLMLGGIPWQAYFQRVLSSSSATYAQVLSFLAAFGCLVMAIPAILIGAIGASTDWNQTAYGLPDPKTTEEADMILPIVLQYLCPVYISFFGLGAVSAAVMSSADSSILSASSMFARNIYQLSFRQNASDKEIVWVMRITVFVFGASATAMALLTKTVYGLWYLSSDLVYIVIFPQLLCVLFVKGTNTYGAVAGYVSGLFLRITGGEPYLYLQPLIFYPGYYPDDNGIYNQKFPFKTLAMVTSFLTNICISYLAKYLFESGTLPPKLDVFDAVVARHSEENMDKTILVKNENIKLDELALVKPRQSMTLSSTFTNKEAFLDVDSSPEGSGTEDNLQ
T cell modulator = modulators of CD8 T cell-vesicle binding, primary screen, mouse 2C CD8+ T cells, flow cytometry. 2C CD8+ T cell-vesicle binding; hits give low values. response (vesicle binding), % at 7 µM. 330,000 compounds, 0.068% hits;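 active = response, share of CD8 T cells binding vesicles, and their 90th percentile fluorescence all below set limits, cut at about 80% in these data, passing the limit was not always enough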;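 note: values below 100% mean blocked vesicle binding to the CD8+ T cells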
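Read-out – percent CD8+ FL2 mean versus row control · System – murine 2C transgenic CD8+ T lymphocytes · Times – 1.5 h cell–vesicle binding at 37 °C, then 20 min icy labelling · Control set – naked vesicles low, QL9 vesicles with vehicle high · Detection – cytometric PE anti-B7-1 and Alexa647 anti-CD8 signals after 1% paraformaldehyde fixation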
VLA-4 inh = inhibition in human VLA-4 binding assay, primary screen, VLA-4 allosteric modulator project, MLPCN library, flow cytometry, VLA-4 expressing cells | Integrin alpha-4 (Homo sapiens), P13612 | ligand binding flow cytometry | inhibition, % (about 7 µM as worked out from the volumes in the protocol) | 330,000 compounds, 0.2% hits | AID 2557, 2010; in the data active = inhibition above about 50%
CHT block = inhibitors of human choline transporter CHT. High affinity choline transporter 1 (Homo sapiens), Q9GZV3. CHT-expressing cells, membrane potential dye, choline response; hits give low values. B-score at 10 µM. 310,000 compounds, 0.86% hits;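 active = B-score over 3 SD under the library average, and starting fluorescence ratio not unusually high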;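 note: choline stimulus applied at its EC90 after an EC20 pre-addition; B-score computed on integrated fluorescence ratio after choline addition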
VLA-4 allo CP = retest of VLA-4 allosteric modulators, confirmation, cell-based, cherry-picked plates, U937, HUTS-21 LIBS antibody; 1,300 compounds, 2% hits; shares compounds with VLA-4 inh; inhibition, % at 6.7 µM; U937 cells, HUTS-21 LIBS mAb binding, flow cytometry; LDV ligand present at threefold Kd; in the data active = inhibition above about 40%;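 note: 0% = ligand without compound and 100% = no ligand background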
CHT block conf = CHT inhibitors, confirmation, cell-based, membrane potential dye, duplicate; shares compounds with CHT block; CHT-expressing cells, choline membrane potential dye; LV-to-AA substituted CHT, HEK293 cells; CHT activity remaining % of control (hits give low values), % at 10 µM; 2,400 compounds, 70% hits;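 active = choline transporter activity left, mean of duplicates at 10 µM, below buffer-only control mean minus 3 SD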;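 note: depolarization triggered by choline at its EC90 following an EC20 pre-addition; 0% = hemicholinium-3 full block and 100% = buffer-only control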
HEK293 MPD ctr = membrane potential effects in parental HEK293, counter-screen for CHT inhibitor project, cell-based, membrane potential dye; shares compounds with CHT block; 2,400 compounds, 4% hits; choline response; active = decrease or increase beyond buffer ±3SD; AID 493222, 2011; membrane potential ratio readout (active if shifted either direction beyond buffer ±3SD; no single direction) at 10 µM;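 note: parental cells lack the transporter so any hit is non-specific; ratio is peak minus trough fluorescence over baseline after EC90 choline challenge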
CHT act confirm = CHT activators, confirmation, cell-based, membrane potential dye, duplicate; shares compounds with CHT allo act; CHT-expressing cells, membrane potential dye fluorescence (FDSS); % of choline EC20–EC90 response window; HEK293 expressing CHT LV-AA mutant; choline added at its EC20; activation, % at 10 µM; 2,500 compounds, 91% hits; AID 504833, 2011;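 active = primary screen active, with duplicate mean activation above negative control mean plus 3 SD, cut at about 11% in these data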
HEK293 MP dye = membrane potential response in parental HEK293 cells, counter-screen for CHT activator project, cell-based, membrane potential dye; shares compounds with CHT allo act; membrane potential dye fluorescence (FDSS); measured after EC20 choline addition; ratio readout change at 10 µM, hits read low; 2,500 compounds, 62% hits;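 active = duplicate-averaged ratio beyond 3 SD from buffer wells, up or down, though filed actives are nearly all decreases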
Active calls of the source: *. Rows were chosen to be rich in hits. Some 1.5% of all compounds tested hit in one or more screens of this group.

How did CC1CC(C)CN(CCCNC(=O)c2ccc3nc(N4CCCCC4)sc3c2)C1 (centres undefined) do in these assays?
CHT allo act: inactive; T cell modulator: 430.1; VLA-4 inh: 39.8; CHT block: inactive

How did CC(C)c1ccc(CNCc2ccccc2)cc1 do in these assays?
CHT allo act: inactive; T cell modulator: 435.4; VLA-4 inh: 12.2; CHT block: -5.13*; CHT block conf: 41.7%*; HEK293 MPD ctr: -15.2*

What do the screens show for `COc1c(C(=O)NNC(=O)c2ccccc2Cl)csc1Br`?
CHT allo act: inactive; T cell modulator: 417.4; VLA-4 inh: -7.0; CHT block: inactive

What do the screens show for `Cc1ccc(NC(=O)Cn2c(=O)oc3ccccc32)c(C)c1`?
CHT allo act: inactive; T cell modulator: 255.3; VLA-4 inh: 1.6; CHT block: inactive; VLA-4 allo CP: -10.8

Results for Cc1ccc(C)c(-c2[nH]ncc2CN2CCCC(CO)(Cc3ccccc3C)C2)c1 (centres undefined) ?
CHT allo act: 6.45*; T cell modulator: 296.2; VLA-4 inh: 0.7; CHT block: inactive; CHT act confirm: 16.6*; HEK293 MP dye: inactive

How did Cc1ccc2c(C)c(C(=O)Nc3c(C)n(C)n(-c4ccccc4)c3=O)oc2c1 do in these assays?
CHT allo act: inactive; T cell modulator: inactive; VLA-4 inh: 9.5; CHT block: inactive; VLA-4 allo CP: -9.5

Results for COc1cc2c(cc1OC)C(CCc1ccccc1)=NCC2 ?
CHT allo act: inactive; T cell modulator: 99.0; VLA-4 inh: -2.0; CHT block: inactive

Results for Cc1cccc(NC(=O)COc2coc(CN3CCc4ccccc4C3)cc2=O)c1 ?
CHT allo act: inactive; T cell modulator: 348.8; VLA-4 inh: 4.2; CHT block: inactive

What do the screens show for `O=C1C=C(c2cccc3c2sc2ccccc23)C[C@@H](c2ccc(Cl)cc2)C1`?
T cell modulator: 236.4; VLA-4 inh: -1.9

Results for O=C(COC(=O)c1ccccc1Br)NCC1CCCCC1 ?
T cell modulator: 365.6; VLA-4 inh: 1.1; VLA-4 allo CP: -21.6

Results for CCCc1cc(=O)[nH]c(SCC(=O)Nc2nc3ccc(OCC)cc3s2)n1 ?
CHT allo act: inactive; T cell modulator: 343.8; VLA-4 inh: 51.0*; CHT block: inactive; VLA-4 allo CP: 6.3

How did c1ccc2[nH]c(NCCCN3CCOCC3)nc2c1 do in these assays?
CHT allo act: 6.35*; T cell modulator: 264.7; VLA-4 inh: 61.8*; CHT block: inactive; VLA-4 allo CP: 7.7; CHT act confirm: 38.4*; HEK293 MP dye: -33.2*

Results for C[n+]1ccc(C(=O)N/N=C/c2ccco2)cc1 ?
CHT allo act: 7.12*; T cell modulator: 529.5; VLA-4 inh: 54.0*; CHT block: inactive; VLA-4 allo CP: -12.6; CHT act confirm: 63.6*; HEK293 MP dye: -53.9*

What do the screens show for `Cc1cc(CN(C)C(=O)c2cc(COc3ccc(F)cc3Cl)on2)n[nH]1`?
CHT allo act: inactive; T cell modulator: 104.8; VLA-4 inh: -3.4; CHT block: -6.04*; CHT block conf: 54.6%*; HEK293 MPD ctr: inactive

Results for O=C(Nc1ccc(F)cc1)NC1(C(=O)NCc2ccco2)CCCCC1 ?
CHT allo act: inactive; T cell modulator: 181.4; VLA-4 inh: 51.9*; CHT block: inactive; VLA-4 allo CP: 4.4

How did Cc1ccc2c(c1)/C(=N/OS(=O)(=O)c1ccccc1)CCS2 do in these assays?
CHT allo act: inactive; T cell modulator: 359.0; VLA-4 inh: -6.6; CHT block: inactive

What do the screens show for `Cc1ccccc1CNS(=O)(=O)c1ccc2c(c1)OCCO2`?
CHT allo act: inactive; T cell modulator: 265.0; VLA-4 inh: 11.3; CHT block: -5.81*; CHT block conf: 64.2%*; HEK293 MPD ctr: inactive

How did COc1ccc(C)cc1NC(=O)c1ccccc1NS(=O)(=O)c1ccc(Cl)s1 do in these assays?
CHT allo act: inactive; T cell modulator: 355.5; VLA-4 inh: 14.4; CHT block: -7.52*; CHT block conf: 14.9%*; HEK293 MPD ctr: inactive

What do the screens show for `O=C(CSc1nc(C(F)(F)F)cc(=O)[nH]1)Nc1cccc2ccccc12`?
CHT allo act: inactive; T cell modulator: 413.5; VLA-4 inh: -9.7; CHT block: -5.37*; CHT block conf: 40.4%*; HEK293 MPD ctr: inactive

How did CC1CC2C3CCC4=CC(=O)C=CC4(C)[C@@]3(Cl)C(O)CC2(C)C1(O)C(=O)CO (some centres undefined) do in these assays?
CHT allo act: inactive; T cell modulator: 465.2; VLA-4 inh: 18.8; CHT block: inactive; VLA-4 allo CP: 2.7

How did O=C1c2ccccc2C(=O)N1CCCCSc1nc2ccccc2c(=O)n1CCCN1CCOCC1 do in these assays?
CHT allo act: inactive; T cell modulator: 121.1; VLA-4 inh: -1.6; CHT block: inactive; CHT act confirm: 34.9*; HEK293 MP dye: inactive

Results for Cc1ccccc1NC(=O)c1ccc(F)c(S(=O)(=O)NCC2CCCO2)c1 (centres undefined) ?
CHT allo act: inactive; T cell modulator: 388.1; VLA-4 inh: 13.0; CHT block: -7.68*; CHT block conf: 20.8%*; HEK293 MPD ctr: inactive

What do the screens show for `CCn1cc(C(=O)OCc2ccc(F)cc2)c(=O)c2ccc(C)nc21`?
CHT allo act: 8.04*; T cell modulator: 772.7; VLA-4 inh: 9.6; CHT block: inactive; CHT act confirm: 56.4*; HEK293 MP dye: -87.2*
